In ChEMBL document CHEMBL4390654, “Microwave-assisted solid-phase synthesis of antisense acpP peptide nucleic acid-peptide conjugates active against colistin- and tigecycline-resistant E. coli and K. pneumoniae” (Eur J Med Chem, 2019):

Experiments:
Escherichia coli [1] = experiment: Antibacterial activity against Escherichia coli ATCC 25922 assessed as reduction in microbial growth incubated for 20 hrs; assay type: functional; conditions: ATCC 25922, 20 h
Summary of the method: (§1)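 Broth microdilution MIC (modified Hancock protocol) in non-binding polystyrene plates. Inoculum ~2 × 10^5 CFU/mL in Mueller-Hinton broth with Mg²⁺ and Ca²⁺ at 4 mg/L each. Compounds dissolved in water, diluted in 0.01% acetic acid/0.2% BSA (final), added as 10× stocks. Covered plates incubated 20 h at 35 °C (± 2 °C) with 220 rpm circular shaking before MIC read.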

Escherichia coli [2] = experiment: Antibacterial activity against Escherichia coli lacking a functional SbmA assessed as reduction in microbial growth incubated for 20 hrs
Summary of the method: (§2)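 Broth microdilution MIC after a modified Hancock protocol for cationic peptides, in non-binding polystyrene plates. Inoculum ~2 × 10^5 CFU/mL in Mueller-Hinton broth with Mg²⁺ and Ca²⁺ at 4 mg/L each. Compounds dissolved in water, diluted in 0.01% acetic acid, 0.2% BSA (final), added as 10× aliquots. Covered plates incubated 20 h at 35 °C (± 2 °C) with shaking at 220 rpm. MIC read as lowest inhibiting concentration.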

Klebsiella pneumoniae [3] = experiment: Antibacterial activity against Klebsiella pneumoniae ATCC 13883 assessed as reduction in microbial growth incubated for 20 hrs; assay type: functional; conditions: ATCC 13883, 20 h; summary of the method: as §2
Pseudomonas aeruginosa = experiment: Antibacterial activity against Pseudomonas aeruginosa PAO1 assessed as reduction in microbial growth incubated for 20 hrs; assay type: functional; conditions: PAO1, 20 h; summary of the method: as §2
Acinetobacter baumannii = experiment: Antibacterial activity against Acinetobacter baumannii ATCC 19606 assessed as reduction in microbial growth incubated for 20 hrs; assay type: functional; conditions: ATCC 19606 = CIP 70.34 = JCM 6841, 20 h; summary of the method: as §2
Staphylococcus aureus = experiment: Antibacterial activity against Staphylococcus aureus ATCC 29213 assessed as reduction in microbial growth incubated for 20 hrs; assay type: functional; conditions: ATCC 29213, 20 h; summary of the method: as §2
Escherichia coli [4] = experiment: Antibacterial activity against multi-drug resistant Escherichia coli NMI 3548/14 assessed as reduction in microbial growth incubated for 20 hrs; assay type: functional; conditions: NMI 3548/14, 20 h; summary of the method: as §1
Escherichia coli [5] = experiment: Antibacterial activity against multi-drug resistant Escherichia coli NMI 3898/15 assessed as reduction in microbial growth incubated for 20 hrs; assay type: functional; conditions: NMI 3898/15, 20 h; summary of the method: as §1
Klebsiella pneumoniae [6] = experiment: Antibacterial activity against multi-drug resistant Klebsiella pneumoniae NMI 2697/14 assessed as reduction in microbial growth incubated for 20 hrs; assay type: functional; conditions: NMI 2697/14, 20 h; summary of the method: as §1
Klebsiella pneumoniae [7] = experiment: Antibacterial activity against multi-drug resistant Klebsiella pneumoniae NMI 3081/09 assessed as reduction in microbial growth incubated for 20 hrs; assay type: functional; conditions: NMI 3081/09, 20 h; summary of the method: as §1
[8] = Hemolytic activity against RBC (unknown origin) at 100 uM; assay type: ADME, cell-based, Erythrocyte; conditions: red blood cells (erythrocytes); read-out: Activity

| Structure (SMILES) | MIC (Escherichia coli [1]) [µg/mL] | MIC (Escherichia coli [2]) [µg/mL] | MIC (Klebsiella pneumoniae [3]) [µg/mL] | MIC (Pseudomonas aeruginosa) [µg/mL] | MIC (Acinetobacter baumannii) [µg/mL] | MIC (Staphylococcus aureus) [µg/mL] | MIC (Escherichia coli [4]) [µg/mL] | MIC (Escherichia coli [5]) [µg/mL] | MIC (Klebsiella pneumoniae [6]) [µg/mL] | MIC (Klebsiella pneumoniae [7]) [µg/mL] | hemolysis at 100 µM [8] [%] |
| --- | --- | --- | --- | --- | --- | --- | --- | --- | --- | --- | --- |
| CC[C@H](C)[C@H](NC(=O)[C@@H]1CCCN1C(=O)[C@H](CCCNC(=N)N)NC(=O)[C@@H]1CCCN1C(=O)[C@H](Cc1cnc[nH]1)NC(=O)[C@H](CO)NC(=O)[C@@H](NC(=O)[C@@H]1CCCN1C(=O)[C@H](CCCNC(=N)N)NC(=O)[C@@H]1CCCN1C(=O)[C@H](CO)NC(=O)[C@H](Cc1ccc(O)cc1)NC(=O)[C@@H]1CCCN1C(=O)[C@H](CCCNC(=N)N)NC(=O)[C@@H]1CCCN1C(=O)[C@H](CCCNC(=N)N)NC(=O)CCCCCNC(=O)[C@@H](N)CCCNC(=N)N)[C@@H](C)O)C(=O)N[C@@H](CCCNC(=N)N)C(=O)N[C@H](C(N)=O)C(C)C | > 64 | > 64 | > 64 | > 64 | 64 | > 64 | 32 to 64 | 32 to 64 | > 64 | > 64 | < 1 |
| CC[C@@H](C)[C@@H](NC(=O)[C@@H](CCCCN)NC(=O)[C@@H]([C@H](C)CC)N(C(=O)[C@@H](CCCNC(=N)N)NC(=O)CCCCCNC(=O)[C@H](N)CCCNC(=N)N)C(=O)[C@@H](CCCNC(=N)N)NC(=O)CCCCCNC(=O)[C@H](N)CCCNC(=N)N)C(=O)N[C@H](CC(C)C)C(=O)N[C@H](Cc1ccccc1)C(=O)N[C@H](CCC(N)=O)C(=O)N[C@H](CC(N)=O)C(=O)N[C@H](CCCNC(=N)N)C(=O)N[C@H](CCCNC(=N)N)C(=O)N[C@H](CCSC)C(=O)N[C@H](CCCCN)C(=O)N[C@H](Cc1c[nH]c2ccccc12)C(=O)N[C@H](CCCCN)C(=O)N[C@H](CCCCN)C(=O)N[C@H](CSC1CC(=O)N(CCC(=O)NCCOCCOC(=O)N[C@H](CS)C(=O)N[C@@H](C(=O)N[C@H](CS)C(=O)N[C@H](C)C(=O)N[C@@H](C(=O)N[C@H](C)C(=O)N[C@H](CS)C(=O)N[C@@H](C(=O)N[C@H](CS)C(=O)N[C@@H](C(N)=O)[C@H](C)O)[C@H](C)O)[C@H](C)O)[C@H](C)O)C1=O)C(N)=O (stereo partly drawn) | 8 | 8 | 16 | 8 | 4 | 32 | 8 | 8 | 64 | 16 | 1.6 |
| CC[C@H](C)[C@H](NC(=O)[C@H](CCCCN)NC(=O)[C@H]([C@@H](C)CC)N(C(=O)[C@H](CCCNC(=N)N)NC(=O)CCCCCNC(=O)[C@@H](N)CCCNC(=N)N)C(=O)[C@H](CCCNC(=N)N)NC(=O)CCCCCNC(=O)[C@@H](N)CCCNC(=N)N)C(=O)N[C@@H](CC(C)C)C(=O)N[C@@H](Cc1ccccc1)C(=O)N[C@@H](CCC(N)=O)C(=O)N[C@@H](CC(N)=O)C(=O)N[C@@H](CCCNC(=N)N)C(=O)N[C@@H](CCCNC(=N)N)C(=O)N[C@@H](CCSC)C(=O)N[C@@H](CCCCN)C(=O)N[C@@H](Cc1c[nH]c2ccccc12)C(=O)N[C@@H](CCCCN)C(=O)N[C@@H](CCCCN)C(=O)N[C@@H](CSC1CC(=O)N(CCC(=O)NCCOCCOC(=O)N[C@@H](CS)C(=O)N[C@H](C(=O)N[C@@H](CS)C(=O)N[C@@H](C)C(=O)N[C@H](C(=O)N[C@@H](C)C(=O)N[C@@H](CS)C(=O)N[C@H](C(=O)N[C@@H](CS)C(=O)N[C@H](C(N)=O)[C@@H](C)O)[C@@H](C)O)[C@@H](C)O)[C@@H](C)O)C1=O)C(N)=O (stereo partly drawn) | 8 | 8 to 16 | 2 to 4 | 32 to 64 | 16 | > 64 | 16 to 32 | 32 to 64 | > 64 | > 64 | < 1 |
